Source: ChEMBL document CHEMBL2146366, “Discovery of microsomal triglyceride transfer protein (MTP) inhibitors with potential for decreased active metabolite load compared to dirlotapide” (Bioorg Med Chem Lett, 2011)

What was measured:
Rattus norvegicus [1] = test: Antiobesity activity in high fat diet-induced obese Sprague-Dawley rat assessed as reduction of food intake at 10 mg/kg, po administered daily for 3 days relative to control; type: functional; parameters: scale not given: the % may be the effect or the level left
Method in brief: (§1)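 Male Sprague–Dawley rats (~300 g, n = 5 per group) were acclimatized for seven days to a high-fat diet (45% kcal from fat). They received three consecutive daily oral gavage doses 1.5 h before the dark cycle. Vehicle was SEDDS:H2O 10:90, with SEDDS made of Miglyol 812 10%, triacetin 30%, polysorbate 80 20% and Capmul MCM 30%. Food intake was recorded during dosing, and liver TG was measured afterwards, both against vehicle.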

[2] = Fraction unbound in human HepG2 cells by equilibrium dialysis; type: ADME, cell-based
Method in brief: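 Protein binding was measured by equilibrium dialysis under the conditions of the apoB secretion assay in human HepG2 cells, to give unbound fraction.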

Rattus norvegicus [3] = test: Antiobesity activity in high fat diet-induced obese Sprague-Dawley rat assessed as reduction of triglyceride accumulation in liver at 10 mg/kg, po administered daily for 3 days relative to dirlotapide; type: functional; parameters: scale not given: the % may be the effect or the level left; method in brief: as §1
Rattus norvegicus [4] = test: Antiobesity activity in high fat diet-induced obese Sprague-Dawley rat assessed as reduction of triglyceride accumulation in liver at 10 mg/kg, po administered daily for 3 days relative to control; type: functional; parameters: scale not given: the % may be the effect or the level left; method in brief: as §1
Rattus norvegicus [5] = test: Antiobesity activity in high fat diet-induced obese Sprague-Dawley rat assessed as reduction in body weight at 10 mg/kg, po administered daily for 3 days relative to dirlotapide; type: functional; parameters: scale not given: the % may be the effect or the level left
Rattus norvegicus [6] = test: Antiobesity activity in high fat diet-induced obese Sprague-Dawley rat assessed as reduction of food intake at 10 mg/kg, po administered daily for 3 days relative to dirlotapide; type: functional; parameters: scale not given: the % may be the effect or the level left; method in brief: as §1
Rattus norvegicus [7] = test: Antiobesity activity in high fat diet-induced obese Sprague-Dawley rat assessed as reduction in body weight at 10 mg/kg, po administered daily for 3 days relative to control; type: functional; parameters: scale not given: the % may be the effect or the level left
Rattus norvegicus [8] = test: Antiobesity activity in po dosed high fat diet-induced obese Sprague-Dawley rat assessed as reduction of reduction of triglyceride accumulation in liver administered daily for 3 days; type: functional; conditions: 72 h, read-out: MED
Method in brief: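 Male Sprague–Dawley rats (about 300 g; n = 5 per group) were acclimatized for seven days to a high-fat diet (45% kcal from fat). They received three consecutive daily oral gavage doses in SEDDS:H₂O 10:90 vehicle 1.5 h before the dark cycle. Food intake was recorded, and liver TG was then measured against the vehicle group.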

[9] = Oral bioavailability in rat at 30 mg/kg; type: ADME, organism-based; conditions: in vivo
[10] = AUC in high fat diet-induced obese Sprague-Dawley rat at 10 mg/kg, po qd for 7 days; type: ADME, organism-based; parameters: dose 10 mg/kg, route oral; conditions: plasma
Method in brief: (§2)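 Seven-day rat study: once-daily oral dosing at 3, 10 or 30 mg/kg, with 1, 3 and 100 mg/kg also used for one series. Compounds were given as spray-dried dispersions in hydroxypropylmethylcellulose acetate succinate. Food intake, body weight, liver TG and serum ALT were measured against vehicle. Systemic exposure was reported as AUC (ng h/mL). Significance versus vehicle was set at P ≤ 0.05.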

Rattus norvegicus [11] = test: Antiobesity activity in high fat diet-induced obese Sprague-Dawley rat assessed as triglyceride accumulation in liver at 30 mg/kg, po administered daily for 3 days relative to control; type: functional; method in brief: as §1
Rattus norvegicus [12] = test: Antiobesity activity in po dosed high fat diet-induced obese Sprague-Dawley rat assessed as reduction of body weight administered daily for 3 days; type: functional; conditions: 72 h, read-out: MED
Rattus norvegicus [13] = test: Toxicity in high fat diet-induced obese Sprague-Dawley rat assessed as change in serum ALT level at 30 mg/kg, po qd for 7 days relative to control; type: organism-based; parameters: dose 30 mg/kg, route oral; conditions: in vivo, 168 h
Method in brief: (§3)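 Seven-day study in high-fat-diet rats. Compound was given once daily by mouth as a spray-dried dispersion, with vehicle controls. Serum ALT was measured alongside food intake, body weight, liver TG and systemic exposure (AUC). ALT is expressed as % change versus vehicle, with significance set at P ≤ 0.05.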

Rattus norvegicus [14] = test: Antiobesity activity in high fat diet-induced obese Sprague-Dawley rat assessed as reduction of body weight at 30 mg/kg, po qd for 7 days; type: functional; parameters: scale not given: the % may be the effect or the level left; method in brief: as §2
Rattus norvegicus [15] = test: Antiobesity activity in high fat diet-induced obese Sprague-Dawley rat assessed as reduction of triglyceride accumulation in liver at 10 mg/kg, po qd for 7 days relative to control; type: functional; parameters: scale not given: the % may be the effect or the level left; method in brief: as §2
Rattus norvegicus [16] = test: Toxicity in high fat diet-induced obese Sprague-Dawley rat assessed as change in serum ALT level at 10 mg/kg, po qd for 7 days relative to control; type: organism-based; parameters: dose 10 mg/kg, route oral; conditions: in vivo, 168 h; method in brief: as §3
[17] = Oral bioavailability in beagle dog at 2.5 mg/kg; type: ADME, organism-based, Canis lupus familiaris; conditions: in vivo
Rattus norvegicus [18] = test: Antiobesity activity in high fat diet-induced obese Sprague-Dawley rat assessed as reduction of food intake at 30 mg/kg, po qd for 7 days relative to control; type: functional; parameters: scale not given: the % may be the effect or the level left; method in brief: as §2
Rattus norvegicus [19] = test: Antiobesity activity in high fat diet-induced obese Sprague-Dawley rat assessed as reduction of triglyceride accumulation in liver at 30 mg/kg, po qd for 7 days relative to control; type: functional; parameters: scale not given: the % may be the effect or the level left; method in brief: as §2
Rattus norvegicus [20] = test: Antiobesity activity in high fat diet-induced obese Sprague-Dawley rat assessed as reduction in body weight at 30 mg/kg, po administered daily for 3 days relative to control; type: functional; parameters: scale not given: the % may be the effect or the level left
Rattus norvegicus [21] = test: Antiobesity activity in high fat diet-induced obese Sprague-Dawley rat assessed as reduction of food intake at 30 mg/kg, po administered daily for 3 days relative to control; type: functional; parameters: scale not given: the % may be the effect or the level left; method in brief: as §1
Rattus norvegicus [22] = test: Antiobesity activity in po dosed high fat diet-induced obese Sprague-Dawley rat assessed as reduction of food intake administered daily for 3 days; type: functional; conditions: 72 h, read-out: MED; method in brief: as §1
[23] = AUC in high fat diet-induced obese Sprague-Dawley rat at 30 mg/kg, po qd for 7 days; type: ADME, organism-based; parameters: dose 30 mg/kg, route oral; conditions: plasma; method in brief: as §2
Rattus norvegicus [24] = test: Antiobesity activity in high fat diet-induced obese Sprague-Dawley rat assessed as reduction of body weight at 10 mg/kg, po qd for 7 days relative to control; type: functional; parameters: scale not given: the % may be the effect or the level left; method in brief: as §2
Rattus norvegicus [25] = test: Antiobesity activity in high fat diet-induced obese Sprague-Dawley rat assessed as reduction of food intake at 10 mg/kg, po qd for 7 days relative to control; type: functional; parameters: scale not given: the % may be the effect or the level left; method in brief: as §2

SMILES | fraction unbound [2] | Activity (Rattus norvegicus [1]) [%] | Activity (Rattus norvegicus [3]) [%] | Activity (Rattus norvegicus [4]) [%] | Activity (Rattus norvegicus [5]) [%] | Activity (Rattus norvegicus [6]) [%] | Activity (Rattus norvegicus [7]) [%] | further results
Cn1c(C(=O)N[C@H](C(N)=O)c2ccccc2)cc2cc(NC(=O)c3ccccc3-c3ccc(C(F)(F)F)cc3)ccc21 | 0.23 | 37 | 112 | 87 | 115 | 43 | 108 | 
CN(Cc1ccc(F)cc1)C(=O)[C@@H](NC(=O)c1ccc2nc(NC(=O)c3ccccc3-c3ccc(C(F)(F)F)cc3)ccc2c1)c1ccccc1 | 0.0014 | 43 | 70 | 88 | 8 | 11 | 96 | 
CN(Cc1ccc(F)cc1)C(=O)[C@@H](NC(=O)c1ccc2nc(NC(=O)c3ccccc3-c3ccc(OC(C)(C)C)cc3)ccc2c1)c1ccccc1 |  | 40 | 112 | 72 | 95 | 38 | 108 | 
CN(Cc1ccc(F)cc1)C(=O)[C@@H](NC(=O)c1ccc2nc(NC(=O)c3ccccc3-c3ccc(C(C)(C)CO)cc3)ccc2c1)c1ccccc1 | 0.023 |  |  |  |  |  |  | 
CN(Cc1ccc(F)cc1)C(=O)[C@@H](NC(=O)c1ccc2nc(NC(=O)c3ccccc3-c3ccc(C(C)(C)C(=O)O)cc3)ccc2c1)c1ccccc1 | 0.0088 |  |  |  |  |  |  | 
CC(C)(C(=O)O)c1ccc(-c2ccccc2C(=O)Nc2ccc3cc(C(=O)N[C@H](C(=O)NCc4ccc(F)cc4)c4ccccc4)ccc3n2)cc1 | 0.0211 |  |  |  |  |  |  | 
CNC(=O)[C@@H](NC(=O)c1cc2cc(NC(=O)c3ccccc3-c3ccc(C(F)(F)F)cc3)ccc2n1C)c1ccccc1 | 0.21 | 40 | 112 | 147 | 115 | 43 | 106 | 
CC(C)(CO)c1ccc(-c2ccccc2C(=O)Nc2ccc3cc(C(=O)N[C@H](C(=O)NCc4ccc(F)cc4)c4ccccc4)ccc3n2)cc1 | 0.0135 |  |  |  |  |  |  | 
CN(Cc1ccc(F)cc1)C(=O)[C@@H](NC(=O)c1ccc2nc(NC(=O)c3ccccc3-c3ccc(O)cc3)ccc2c1)c1ccccc1 | 0.0095 |  |  |  |  |  |  | 

Further lines, with some results ahead:

fraction unbound [2] | SMILES | Activity (Rattus norvegicus [1]) [%] | Activity (Rattus norvegicus [3]) [%] | Activity (Rattus norvegicus [4]) [%] | Activity (Rattus norvegicus [5]) [%] | Activity (Rattus norvegicus [6]) [%] | Activity (Rattus norvegicus [7]) [%] | further results
0.0061 | CC(C)Oc1ccc(-c2ccccc2C(=O)Nc2ccc3cc(C(=O)N[C@H](C(=O)NCc4ccc(F)cc4)c4ccccc4)ccc3n2)cc1 |  |  |  |  |  |  | 
0.038 | CNC(=O)[C@@H](NC(=O)c1ccc2nc(NC(=O)c3ccccc3-c3ccc(C(C)(C)C)cc3)ccc2c1)c1ccccc1 |  |  |  |  |  |  | 
0.0011 | CC(C)c1ccc(-c2ccccc2C(=O)Nc2ccc3cc(C(=O)N[C@H](C(=O)N(C)Cc4ccc(F)cc4)c4ccccc4)ccc3n2)cc1 | 38 | 70 | 16 | 8 | 11 | 91 | 
0.013 | CC(CO)Oc1ccc(-c2ccccc2C(=O)Nc2ccc3cc(C(=O)N[C@H](C(=O)N(C)Cc4ccc(F)cc4)c4ccccc4)ccc3n2)cc1 (some centres not stated) |  |  |  |  |  |  | 
0.0023 | CC(C)(C)c1ccc(-c2ccccc2C(=O)Nc2ccc3cc(C(=O)N[C@H](C(=O)NCc4ccc(F)cc4)c4ccccc4)ccc3n2)cc1 |  |  |  |  |  |  | 
0.0043 | Cc1ccc(-c2ccccc2C(=O)Nc2ccc3cc(C(=O)N[C@H](C(=O)N(C)Cc4ccc(F)cc4)c4ccccc4)ccc3n2)cc1 | 38 | 216 | 43 | 117 | 50 | 75 | 
0.022 | CC(Oc1ccc(-c2ccccc2C(=O)Nc2ccc3cc(C(=O)N[C@H](C(=O)N(C)Cc4ccc(F)cc4)c4ccccc4)ccc3n2)cc1)C(=O)O (some centres not stated) |  |  |  |  |  |  | 
0.16 | CNC(=O)[C@@H](NC(=O)c1ccc2nc(NC(=O)c3ccccc3-c3ccc(OC(C)C)cc3)ccc2c1)c1ccccc1 |  |  |  |  |  |  | 
0.0038 | CC(C)Oc1ccc(-c2ccccc2C(=O)Nc2ccc3cc(C(=O)N[C@H](C(=O)N(C)Cc4ccc(F)cc4)c4ccccc4)ccc3n2)cc1 | 30 | 111 | 16 | 88 | 28 | 56 | minimal effective dose (Rattus norvegicus [8]): 3 mg/kg; bioavailability [9]: < 3%; AUC at 168 h [10]: 51 ng·h/mL; Activity (Rattus norvegicus [11]): 15%; minimal effective dose (Rattus norvegicus [12]): 3 mg/kg; Activity (Rattus norvegicus [13]): 191%; Activity (Rattus norvegicus [14]): 148%; Activity (Rattus norvegicus [15]): 113%; Activity (Rattus norvegicus [16]): 10%; bioavailability [17]: < 3%; Activity (Rattus norvegicus [18]): 25%; Activity (Rattus norvegicus [19]): 184%; Activity (Rattus norvegicus [20]): 152%; Activity (Rattus norvegicus [21]): 45%; minimal effective dose (Rattus norvegicus [22]): 3 mg/kg; AUC at 168 h [23]: 47 ng·h/mL; Activity (Rattus norvegicus [24]): 82%; Activity (Rattus norvegicus [25]): 21%
